Results reported in ChEMBL document CHEMBL1255501, “Heteroresistance of Cryptococcus gattii to fluconazole” (2010).

Columns and labels:
[1] = test system: Cryptococcus gattii species complex; experiment: Antimicrobial activity against Cryptococcus gattii serotype B isolate NIH409 assessed as heteroresistant isolates at 8 ug/ml; format: functional, Cryptococcus bacillisporus
Method in brief: (§1)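 Population analysis: cells suspended in sterile saline at 1 × 10³ to 4 × 10³ CFU/ml and plated on plain YPD agar or YPD agar with various fluconazole concentrations. Plates incubated at 30°C for 72 h. The resistant subpopulation at each concentration is recorded as a percentage of the population.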

[2] = test system: Cryptococcus gattii species complex; experiment: Antimicrobial activity against Cryptococcus gattii serotype B isolate RB-17 assessed as concentration required for heteroresistance; format: functional, Cryptococcus bacillisporus
[3] = test system: Cryptococcus gattii species complex; experiment: Antimicrobial activity against Cryptococcus gattii serotype B isolate RAM-005 assessed as concentration required for heteroresistance; format: functional, Cryptococcus bacillisporus
[4] = test system: Cryptococcus gattii species complex; experiment: Antimicrobial activity against Cryptococcus gattii serotype B isolate NIH198 assessed as heteroresistant isolates at 8 ug/ml; format: functional, Cryptococcus bacillisporus; method in brief: as §1
[5] = test system: Cryptococcus gattii species complex; experiment: Antimicrobial activity against Cryptococcus gattii serotype B isolate NIH409 assessed as concentration required for heteroresistance; format: functional, Cryptococcus bacillisporus
Method in brief: (§2)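 Fluconazole spot test: 10-fold serial dilutions of each single-colony-purified strain spotted on YPD agar alone and YPD agar with fluconazole at 4 to 128 μg/ml. The level of heteroresistance to fluconazole (LHF) is the lowest drug concentration at which minor resistant subpopulations emerge within the spot.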

[6] = test system: Cryptococcus gattii species complex; experiment: Antimicrobial activity against Cryptococcus gattii serotype B isolate RB14 assessed as heteroresistant isolates at 8 ug/ml; format: functional, Cryptococcus bacillisporus
Method in brief: (§3)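 Population analysis: saline cell suspensions (1 × 103 to 4 × 10^3 CFU/ml) plated on plain YPD agar or YPD agar with various fluconazole concentrations; growth recorded after 72 h at 30°C; percentage of resistant subpopulation at each drug level calculated relative to drug-free plate growth.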

[7] = test system: Cryptococcus gattii species complex; experiment: Antimicrobial activity against Cryptococcus gattii serotype B isolate NIH200 assessed as heteroresistant isolates at 4 ug/ml; format: functional, Cryptococcus bacillisporus; method in brief: as §1
[8] = test system: Cryptococcus gattii species complex; experiment: Antimicrobial activity against Cryptococcus gattii serotype C isolate NIH113 assessed as heteroresistant isolates at 16 ug/ml; format: functional, Cryptococcus bacillisporus; method in brief: as §3
[9] = test system: Cryptococcus gattii species complex; experiment: Antimicrobial activity against Cryptococcus gattii serotype C isolate H0058-1-818 assessed as heteroresistant isolates at 8 ug/ml; format: functional, Cryptococcus bacillisporus; method in brief: as §3
[10] = test system: Cryptococcus gattii species complex; experiment: Antimicrobial activity against Cryptococcus gattii serotype B isolate NIH754 assessed as heteroresistant isolates at 2 ug/ml; format: functional, Cryptococcus bacillisporus; method in brief: as §1
[11] = test system: Cryptococcus gattii species complex; experiment: Antimicrobial activity against Cryptococcus gattii serotype B isolate B5765 assessed as heteroresistant isolates at 4 ug/ml; format: functional, Cryptococcus bacillisporus; method in brief: as §1
[12] = test system: Cryptococcus gattii species complex; experiment: Antimicrobial activity against Cryptococcus gattii serotype C isolate NIH298 assessed as concentration required for heteroresistance; format: functional, Cryptococcus bacillisporus
Method in brief: (§4)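 […] on YPD agar at 4 to 128 μg/ml. The lowest drug concentration at which minor resistant subpopulations emerged within the patch was scored as the strain's level of heteroresistance.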

[13] = test system: Cryptococcus gattii species complex; experiment: Antimicrobial activity against Cryptococcus gattii serotype C isolate H0058-1-1941 assessed as concentration required for heteroresistance; format: functional, Cryptococcus bacillisporus
[14] = test system: Cryptococcus gattii species complex; experiment: Antimicrobial activity against Cryptococcus gattii serotype C isolate H0058-1-1875 assessed as concentration required for heteroresistance; format: functional, Cryptococcus bacillisporus
[15] = test system: Cryptococcus gattii species complex; experiment: Antimicrobial activity against Cryptococcus gattii serotype B isolate NIH189 assessed as concentration required for heteroresistance; format: functional, Cryptococcus bacillisporus; method in brief: as §2
[16] = test system: Cryptococcus gattii species complex; experiment: Antimicrobial activity against Cryptococcus gattii serotype B isolate NIH412 assessed as heteroresistant isolates at 4 ug/ml; format: functional, Cryptococcus bacillisporus; method in brief: as §1
[17] = test system: Cryptococcus gattii species complex; experiment: Antimicrobial activity against Cryptococcus gattii serotype B isolate NIH535 assessed as concentration required for heteroresistance; format: functional, Cryptococcus bacillisporus; method in brief: as §2
[18] = test system: Cryptococcus gattii species complex; experiment: Antimicrobial activity against Cryptococcus gattii serotype B isolate RB3 assessed as heteroresistant isolates at 4 ug/ml; format: functional, Cryptococcus bacillisporus; method in brief: as §3
[19] = test system: Cryptococcus gattii species complex; experiment: Antimicrobial activity against Cryptococcus gattii serotype B isolate RAM-002 assessed as concentration required for heteroresistance; format: functional, Cryptococcus bacillisporus
[20] = test system: Cryptococcus gattii species complex; experiment: Antimicrobial activity against Cryptococcus gattii serotype B isolate NIH184 assessed as concentration required for heteroresistance; format: functional, Cryptococcus bacillisporus; method in brief: as §2
[21] = test system: Cryptococcus gattii species complex; experiment: Antimicrobial activity against Cryptococcus gattii serotype C isolate NIH113 assessed as heteroresistant isolates at 8 ug/ml; format: functional, Cryptococcus bacillisporus; method in brief: as §3
[22] = test system: Cryptococcus gattii species complex; experiment: Antimicrobial activity against Cryptococcus gattii serotype C isolate H0058-1-818 assessed as heteroresistant isolates at 2 ug/ml; format: functional, Cryptococcus bacillisporus; method in brief: as §3
[23] = test system: Cryptococcus gattii species complex; experiment: Antimicrobial activity against Cryptococcus gattii serotype C isolate H0058-1-78 assessed as heteroresistant isolates at 32 ug/ml; format: functional, Cryptococcus bacillisporus; method in brief: as §3
[24] = test system: Cryptococcus gattii species complex; experiment: Antimicrobial activity against Cryptococcus gattii serotype C isolate NIH18 assessed as heteroresistant isolates at 4 ug/ml; format: functional, Cryptococcus bacillisporus; method in brief: as §3
[25] = test system: Cryptococcus gattii species complex; experiment: Antimicrobial activity against Cryptococcus gattii serotype B isolate NIH535 assessed as heteroresistant isolates at 2 ug/ml; format: functional, Cryptococcus bacillisporus; method in brief: as §1
[26] = test system: Cryptococcus gattii species complex; experiment: Antimicrobial activity against Cryptococcus gattii serotype B isolate RB14 assessed as heteroresistant isolates at 32 ug/ml; format: functional, Cryptococcus bacillisporus; method in brief: as §3
[27] = test system: Cryptococcus bacillisporus; experiment: Antimicrobial activity against Cryptococcus gattii serotype C isolate NIH191 assessed as heteroresistant isolates at 16 ug/ml; format: functional; method in brief: as §3
[28] = test system: Cryptococcus gattii species complex; experiment: Antimicrobial activity against Cryptococcus gattii serotype B isolate NIH286 assessed as heteroresistant isolates at 8 ug/ml; format: functional, Cryptococcus bacillisporus; method in brief: as §1
[29] = test system: Cryptococcus gattii species complex; experiment: Antimicrobial activity against Cryptococcus gattii serotype B isolate RB-14 assessed as concentration required for heteroresistance; format: functional, Cryptococcus bacillisporus
[30] = test system: Cryptococcus gattii species complex; experiment: Antimicrobial activity against Cryptococcus gattii serotype C isolate NIH139 assessed as concentration required for heteroresistance; format: functional, Cryptococcus bacillisporus
[31] = test system: Cryptococcus gattii species complex; experiment: Antimicrobial activity against Cryptococcus gattii serotype C isolate NIH298 assessed as heteroresistant isolates at 8 ug/ml; format: functional, Cryptococcus bacillisporus
Method in brief: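 Cell suspensions of 1 × 10^3 to 4 × 10^3 CFU/ml were made in sterile saline and plated on plain YPD agar or YPD agar with various fluconazole concentrations. Plates were incubated at 30°C for 72 h, and the percentage of resistant subpopulation emerging was recorded.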

[32] = test system: Cryptococcus gattii species complex; experiment: Antimicrobial activity against Cryptococcus gattii serotype C isolate H0058-1-2023 assessed as heteroresistant isolates at 4 ug/ml; format: functional, Cryptococcus bacillisporus; method in brief: as §3
[33] = test system: Cryptococcus gattii species complex; experiment: Antimicrobial activity against Cryptococcus gattii serotype C isolate NIH403 assessed as concentration required for heteroresistance; format: functional, Cryptococcus bacillisporus; method in brief: as §4
[34] = test system: Cryptococcus deuterogattii; experiment: Antimicrobial activity against Cryptococcus gattii serotype B isolate NIH444 assessed as heteroresistant isolates at 2 ug/ml; format: functional, Cryptococcus bacillisporus; method in brief: as §1
[35] = test system: Cryptococcus gattii species complex; experiment: Antimicrobial activity against Cryptococcus gattii serotype B isolate NIH367 assessed as heteroresistant isolates at 4 ug/ml; format: functional, Cryptococcus bacillisporus; method in brief: as §1
[36] = test system: Cryptococcus gattii species complex; experiment: Antimicrobial activity against Cryptococcus gattii serotype C isolate H0058-1-1686 assessed as heteroresistant isolates at 4 ug/ml; format: functional, Cryptococcus bacillisporus; method in brief: as §3
[37] = test system: Cryptococcus gattii species complex; experiment: Antimicrobial activity against Cryptococcus gattii serotype C isolate NIH312 assessed as concentration required for heteroresistance; format: functional, Cryptococcus bacillisporus; method in brief: as §4
[38] = test system: Cryptococcus gattii species complex; experiment: Antimicrobial activity against Cryptococcus gattii serotype B isolate RAM15 assessed as heteroresistant isolates at 16 ug/ml; format: functional, Cryptococcus bacillisporus; method in brief: as §3
[39] = test system: Cryptococcus gattii species complex; experiment: Antimicrobial activity against Cryptococcus gattii serotype B isolate NIH189 assessed as heteroresistant isolates at 8 ug/ml; format: functional, Cryptococcus bacillisporus; method in brief: as §1
[40] = test system: Cryptococcus gattii species complex; experiment: Antimicrobial activity against Cryptococcus gattii serotype C isolate H0058-1-2086 assessed as concentration required for heteroresistance; format: functional, Cryptococcus bacillisporus
[41] = test system: Cryptococcus gattii species complex; experiment: Antimicrobial activity against Cryptococcus gattii serotype B isolate VPB572-058 assessed as heteroresistant isolates at 16 ug/ml; format: functional, Cryptococcus bacillisporus; method in brief: as §3
[42] = test system: Cryptococcus gattii species complex; experiment: Antimicrobial activity against Cryptococcus gattii serotype B isolate NIH184 assessed as heteroresistant isolates at 8 ug/ml; format: functional, Cryptococcus bacillisporus; method in brief: as §1
[43] = test system: Cryptococcus gattii species complex; experiment: Antimicrobial activity against Cryptococcus gattii serotype B isolate NIH412 assessed as concentration required for heteroresistance; format: functional, Cryptococcus bacillisporus; method in brief: as §2

## OC(Cn1cncn1)(Cn1cncn1)c1ccc(F)cc1F [FLUCONAZOLE]
[1]
  Activity: 100%
[2]
  Activity: 32 µg/mL
[3]
  Activity: 32 µg/mL
[4]
  Activity: 100%
[5]
  Activity: 32 µg/mL
[6]
  Activity: 100%
[7]
  Activity: 0.1%
[8]
  Activity: 100%
[9]
  Activity: 100%
[10]
  Activity: 100%
[11]
  Activity: 100%
[12]
  Activity: 32 µg/mL
[13]
  Activity: 32 µg/mL
[14]
  Activity: 32 µg/mL
[15]
  Activity: 16 µg/mL
[16]
  Activity: 0.07%
[17]
  Activity: 4 µg/mL
[18]
  Activity: 100%
[19]
  Activity: 32 µg/mL
[20]
  Activity: 16 µg/mL
[21]
  Activity: 100%
[22]
  Activity: 100%
[23]
  Activity: 2.3%
[24]
  Activity: 100%
[25]
  Activity: 100%
[26]
  Activity: 0.8%
[27]
  Activity: 100%
[28]
  Activity: 100%
[29]
  Activity: 32 µg/mL
[30]
  Activity: 32 µg/mL
[31]
  Activity: 100%
[32]
  Activity: 100%
[33]
  Activity: 16 µg/mL
[34]
  Activity: 100%
[35]
  Activity: 100%
[36]
  Activity: 100%
[37]
  Activity: 32 µg/mL
[38]
  Activity: 100%
[39]
  Activity: 100%
[40]
  Activity: 32 µg/mL
[41]
  Activity: 100%
[42]
  Activity: 100%
[43]
  Activity: 4 µg/mL
